Measured values pooled from the literature.
Cell line: PC-3
Observed: cell growth or viability

Compound	test	setting	inhibition [%]
O=C(Nc1cccc(S(=O)(=O)N2CCCC2)c1)C1CCCN(C(=O)c2cc(C(F)(F)F)cc(C(F)(F)F)c2)C1 (stereo not drawn)	WST-1	100 µM	0
COc1cc(CNC(=O)C[C@H](C)CCC=C(C)C)ccc1OCc1cn(-c2ccc(Cl)cc2)nn1	SRB	10 µM	28
COc1ccc(C(=O)/C=C/c2cccc(Cl)c2Cl)cc1S(N)(=O)=O	SRB	10 µM	95
COC(=O)c1cccc(NC(=O)C2CCCN(C(=O)c3cc(C(F)(F)F)cc(C(F)(F)F)c3)C2)c1 (stereo not drawn)	WST-1	100 µM	0
COc1ccc(C(=O)/C=C/c2cccc3ccccc23)cc1S(N)(=O)=O	SRB	10 µM	87
COc1ccc(/C=C2\SC(=S)N(CC(=O)Nc3ccccc3)C2=O)cc1	MTT	10 µM	25
CCc1cccc(NC(=O)C2CCCN(C(=O)c3cc(C(F)(F)F)cc(C(F)(F)F)c3)C2)c1 (stereo not drawn)	WST-1	100 µM	0
COc1ccccc1/C=C/C(=O)c1ccc(OC)c(S(N)(=O)=O)c1	SRB	10 µM	52
O=C(CN1C(=O)/C(=C/c2cccc(F)c2)SC1=S)Nc1ccccc1	MTT	10 µM	18.9
O=C(Nc1cccc(Cc2ccccc2)c1)C1CCCN(C(=O)c2cccc(-c3ccco3)c2)C1 (stereo not drawn)	WST-1	100 µM	0
COc1cccc(NC(=O)CN2C(=O)/C(=C/c3cccs3)SC2=S)c1	MTT	10 µM	7.28
COc1ccc(C(=O)/C=C/c2cccc(Br)c2)cc1S(N)(=O)=O	SRB	10 µM	135
Cn1cnnc1-c1cccc(NC(=O)C2CCCN(C(=O)c3cc(C(F)(F)F)cc(C(F)(F)F)c3)C2)c1 (stereo not drawn)	WST-1	100 µM	0
COc1ccc(C(=O)/C=C/c2cccnc2)cc1S(N)(=O)=O	SRB	10 µM	22
O=C(CN1C(=O)/C(=C/c2ccncc2)SC1=S)Nc1ccccc1	MTT	10 µM	5.33
